Data on 3 compounds can be found in ChEMBL document CHEMBL6134855, “Peptidomimetics Activating the Proteasome: A New Perspective for Parkinson's Treatment” (J Med Chem, 2025).

Calls of active or inactive are those of the source. No cut-off for these calls is given here. Where a SMILES comes first, the peptide text is derived from it. [ ]: non-standard residue; d: D form. NMeR = CN[C@@H](CCCNC(=N)N)C(=O)O; NMeS = CN[C@@H](CO)C(=O)O

Data set [1] has as its target T1, 20S proteasome (Homo sapiens) (UniProt P49721+P20618+P28074+P28062+P28065+P28072+P25786+P25787+P25788+P25789+P28066+P60900+O14818+Q8TAA3+P40306+A5LHX3+P49720+P28070+Q99436). The data set is described as follows: Activation of human erythrocyte-derived 20S proteasome caspase-like activity using Z-LLE-AMC as substrate at 1.0 to 50 uM measured every two mins for 60 mins by fluorescence based analysis. Particulars: filed as activator, dose 1-50 µM. In a few lines: (§1)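 Latent human 20S proteasome (0.002 mg/mL, 2.8 nM) in 50 mM Tris/HCl pH 8.0 with 2% DMSO. AMC substrates at 100 μM final (ex 380/em 460 nm); Dabcyl-EDANS at 15 μM final (ex 335/em 493 nm). Modulators at 1.0–50 μM; TAT- or 6R-containing constructs at 0.5–10 μM. Read every 2 min for 60 min at 37 °C. Activity relative to DMSO-treated proteasome (100%). ≥3 independent replicates.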

For data set [2], the target named is T1, 20S proteasome (Homo sapiens). Put plainly: Activation of human erythrocyte-derived 20S proteasome chymotrypsin-like activity using Suc-LLVY-AMC as substrate at 1.0 to 50 uM measured every two mins for 60 mins by fluorescence based analysis. Particulars: filed as activator, dose 1-50 µM.
The target is the same in data set [3]. The data set is described as follows: Activation of human erythrocyte-derived 20S proteasome using Dabcyl-EDANS as FRET-type substrate at 1.0 to 50 uM measured every two mins for 60 mins by fluorescence based analysis. It counts as cell-based. Particulars: filed as activator, dose 1-50 µM. In a few lines: as §1
Data set [4] is described as follows: Effect on secondary structure of drug in water at 2 mg/ml assessed as alpha-helical conformation by CD analysis. It counts as physicochemical. Particulars: buffer.
Data set [5] deals with T1, 20S proteasome (Homo sapiens). The data set is described as follows: Activation of human erythrocyte-derived 20S proteasome trypsin-like activity using Boc-LRR-AMC as substrate at 1.0 to 50 uM measured every two mins for 60 mins by fluorescence based analysis. Particulars: dose 1-50 µM.
For data set [6] the target is unchanged. The data set is described as follows: Activation of human erythrocyte-derived 20S proteasome using Dabcyl-EDANS as FRET-type substrate at higher concentration measured every two mins for 60 mins by fluorescence based analysis. It counts as cell-based. Conditions: filed as activator. In a few lines:
as §1

Data set [7] has as its system Hippocampal neuron. The data set is described as follows: Neuroprotective activity in mouse Hippocampal neuron cells assessed as neuron viability at 0.5 to 2.5 uM pretreated with alpha-synuclein followed by compound addition measured after 7 days by immunostaining analysis. Particulars: dose 0.5-2.5 µM, time 7.0 day. It counts as functional, cell-based. In a few lines: (§2)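 E16.0 mouse hippocampal neurons, 25,000 per well, poly-L-lysine coated, Neurobasal/B27. Day 8: sonicated mouse α-synuclein PFFs added (2.5 μg/mL final; PBS for controls). Modulator (0.5 or 2.5 μM) added 1 h later. Day 15: PFA fixation; immunostaining for pS129-αsyn and NeuN plus DAPI; automated imaging. 3 biological, 9–11 technical replicates.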

In data set [8] the test system is Hippocampal neuron. The data set is described as follows: Neuroprotective activity in mouse Hippocampal neuron cells assessed as decrease in Lewy body-like aggregates at 0.5 to 2.5 uM pretreated with alpha-synuclein followed by compound addition measured after 7 days by immunostaining analysis. In kind it is functional, cell-based. Particulars: dose 0.5-2.5 µM, time 7.0 day. Summed up: as §2

Data set [9] can be described thus: Permeability of compound in PBS incubated for 22 hrs by PAMPA-BBB assay. It counts as ADME. In a few lines:
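PAMPA-BBB with a 2% porcine brain lipid membrane. Compounds were diluted from 10 mM aqueous stocks to 500 μM in 0.1 M PBS containing 5% DMSO and incubated 22 h at 37 °C with shaking at 250 rpm. Read-out was fluorescence after reaction with 0.02% fluorescamine (absorbance at 290 nm for propranolol). Pe calculated as linear permeation velocity. Three biological replicates.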
In general terms: PAMPA measures passive passage across an artificial lipid membrane.

Data set [10] addresses T1, 20S proteasome (Homo sapiens). The data set is described as follows: Activation of human 20S proteasome assessed as tau degradation at 10 uM by SDS-PAGE analysis relative to control. In kind it is protein-complex assay. Conditions: filed as activator, time 1.5 hrs.
Data set [11] relates to HEK-293T. Put plainly: Cytotoxicity in HEK293T cells assessed as cell viability at 1 to 10 uM incubated for 24 hrs by MTT assay relative to control. In kind it is toxicity, cell-based. Conditions: human, dose 1-10 µM. Summed up: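 HEK293T cells grown 2 days, then medium replaced with compound at 1, 10, 25, 50 or 100 μM for 24 h. MTT added, formazan dissolved in DMSO, absorbance read at 570 nm. Mean of three biological replicates vs control, one-way ANOVA.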
In general terms: Formazan colour is commonly taken as a measure of viable cells.

Data set [12] deals with T1, 20S proteasome (Homo sapiens). Put plainly: Activation of 20S proteasome chymotrypsin-like activity in HEK293T cell lysate using Suc-LLVY-AMC as substrate assessed as fold increase in activity at 5 uM by fluorescence based analysis relative to control. It counts as subcellular. Conditions: filed as activator. Summed up:
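Chymotrypsin-like activity read with Suc-LLVY-AMC. 1 μM bortezomib as negative control. Fold activity vs vehicle control; at least three independent replicates, one-way ANOVA with Tukey.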

Data set [13] has the same target. Put plainly: Activation of human erythrocyte-derived 20S proteasome trypsin-like activity using Boc-LRR-AMC as substrate at 0.5 to 10 uM measured every two mins for 60 mins by fluorescence based analysis. Particulars: filed as activator, dose 0.5-10 µM.
The target is the same in data set [14]. Put plainly: Activation of human erythrocyte-derived 20S proteasome chymotrypsin-like activity using Suc-LLVY-AMC as substrate assessed as fold increase in activity at 1 uM measured every two mins for 60 mins by fluorescence based analysis relative to control. Conditions: filed as activator. Summed up: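 h20S proteasome 0.002 mg/mL (2.8 nM) in 50 mM Tris/HCl pH 8.0, 2% DMSO final. Suc-LLVY-AMC 100 μM final. Modulators 1.0–50 μM (TAT/6R constructs 0.5–10 μM). AMC fluorescence ex 380/em 460 nm read every 2 min for 60 min at 37 °C. Activity relative to DMSO-treated latent proteasome (100%); ≥3 replicates.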

Data set [15] in a line: Proteolytic stability of compound in human plasma assessed as protease-mediated degradation by measuring compound remaining at 200 uM incubated for 30 mins by UHPLC analysis. It counts as ADME, cell-free. Conditions: read-out: Stability. In a few lines:
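Compound (200 μM final, dissolved in water) incubated in human serum at 37 °C for 30 min. Samples every 5 min quenched 1:1 with 6% TCA and centrifuged. Supernatant analysed by UHPLC (UV 223 nm) for intact compound; cleavage sites identified by MS.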

The subject of data set [16] is Hippocampal neuron. The data set is described as follows: Neuroprotective activity in mouse Hippocampal neuron cells assessed as increase in cell number at 0.5 to 5 uM pretreated with preformed fibrils followed by compound treatment measured after 7 days by DAPI staining/NeuN protein immunostaining analysis. It counts as functional, cell-based. Particulars: dose 0.5-5 µM, time 7.0 day.

The target of data set [17] is T1, 20S proteasome (Homo sapiens). The data set is described as follows: Activation of human 20S proteasome assessed as alpha-synuclein degradation by measuring residual activity at 10 uM by SDS-PAGE analysis relative to control. In kind it is protein-complex assay. Particulars: filed as activator, time 1.5 hrs.
The next data set has as its system Primary cortical neuron. Put plainly: Activation of 20S proteasome in mouse Primary cortical neuron cells assessed as reduction in alpha-synuclein level at 2.5 uM incubated for 7 days. In kind it is cell-based. Particulars: filed as activator, time 7.0 day. In a few lines: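 E16–E17 CD1 mouse cortical neurons cultured in Neurobasal A with B-27 and GlutaMAX. Treated at DIV7 with 2.5 μM activator for 7 days; lysed at DIV14, protein by BCA. α-Synuclein quantified by Simple Western Jess automated immunoblot with total-protein normalization. n = 3 biological replicates.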

Data set [18] concerns HEK-293T. Put plainly: Cytotoxicity against HEK293T cells assessed as cell viability at 10 uM measured after 3 hrs by Hoechst 33342 staining based analysis. It counts as toxicity. Conditions: human. Summed up: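 HEK293T cells in DMEM/10% FBS, seeded 3 × 10^4 per well and grown 48 h, then given 10 μM NBD-labelled modulators for 3 h. Hoechst 33342 added for the final 30 min. Cells washed with PBS and imaged by fluorescence microscopy (NBD and Hoechst channels). Three independent replicates.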

For data set [19], the system named is Hippocampal neuron. The data set is described as follows: Activation of 20S proteasome in mouse Hippocampal neuron cells assessed as reduction in alpha-synuclein aggregation measured after 7 days by DAPI staining based immunofluorescence analysis. It counts as cell-based. Particulars: filed as activator, dose 0.5-5 µM, time 7.0 day.
A short description of data set [20]: Cytotoxicity in HEK293T cells assessed as cell viability at 100 uM incubated for 24 hrs by MTT assay relative to control. In kind it is toxicity, cell-based, HEK-293T. Conditions: human, read-out: Activity. Summed up: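 HEK293T cells grown in complete medium for 2 days, then the medium was replaced with compound at 1, 10, 25, 50 or 100 μM for 24 h. MTT was added, formazan dissolved in DMSO, and absorbance read at 570 nm. Mean of three biological replicates, compared with untreated control.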

For `C[C@@H](O)[C@H](NC(=O)[C@H](Cc1ccccc1)NC(=O)[C@H](Cc1ccc(O)cc1)NC(=O)[C@@H](N)CCCCN)C(=O)NCC(=O)N[C@@H](CO)C(=O)N[C@@H](CCCCN)C(=O)N[C@@H](CC(=O)O)C(=O)N[C@@H](Cc1c[nH]c2ccccc12)C(=O)N(C)[C@@H](CCCNC(=N)N)C(=O)N(C)[C@@H](CO)C(=O)N[C@@H](Cc1ccc(O)cc1)C(=O)N[C@@H](Cc1ccc(O)cc1)C(=O)N[C@@H](CO)C(=O)O` (H-KYFTGSKDW[NMeR][NMeS]YYS-OH), the Activity entry in [1] is “Moderate_effect”; in data set [2], “Active; Lower Capacity Of Activation Is Observed”; in [4], “Active”. Also, the outcome in data set [3] and in [6] was Active. Besides, the outcome in [5] was inactive.
Regarding `C[C@@H](O)[C@H](NC(=O)[C@H](Cc1ccccc1)NC(=O)[C@H](Cc1ccc(O)cc1)NC(=O)CN(CCCCN)C(=O)[C@H](CCCNC(=N)N)NC(=O)[C@H](CCCNC(=N)N)NC(=O)[C@H](CCCNC(=N)N)NC(=O)[C@H](CCC(N)=O)NC(=O)[C@H](CCCNC(=N)N)NC(=O)[C@H](CCCNC(=N)N)NC(=O)[C@H](CCCCN)NC(=O)[C@H](CCCCN)NC(=O)[C@@H](N)CCCNC(=N)N)C(=O)NCC(=O)N[C@@H](CO)C(=O)N[C@@H](CCCCN)C(=O)N[C@@H](CC(=O)O)C(=O)N[C@@H](Cc1c[nH]c2ccccc12)C(=O)N[C@@H](CCCNC(=N)N)C(=O)N[C@@H](CO)C(=O)N[C@@H](Cc1ccc(O)cc1)C(=O)N[C@@H](Cc1ccc(O)cc1)C(=O)N[C@@H](CO)C(=O)O`, the outcome (with Hippocampal neuron [7]; in the data set on Hippocampal neuron [8]; in [13]; with Hippocampal neuron [16]; with Primary cortical neuron) was Active. Further, in [9], the permeability result is “Permeable”. Also, the Activity in [10] is above 90%; with HEK-293T [11], “Non-toxic”; in data set [17], below 40%; with HEK-293T [18], “Non-toxic”. In addition, the fold change (FC) in data set [12] came to 4; in data set [14], 16. For the same compound, the remaining at 0.5 h, 200 µM in [15] is above 60%.
As for `C[C@@H](O)[C@H](NC(=O)[C@H](Cc1ccccc1)NC(=O)[C@H](Cc1ccc(O)cc1)NC(=O)CN(CCCCN)C(=O)[C@H](CCCNC(=N)N)NC(=O)[C@H](CCCNC(=N)N)NC(=O)[C@H](CCCNC(=N)N)NC(=O)[C@H](CCNC(=N)N)NC(=O)[C@H](CCCNC(=N)N)NC(=O)[C@@H](N)CCCNC(=N)N)C(=O)NCC(=O)N[C@@H](CO)C(=O)N[C@@H](CCCCN)C(=O)N[C@@H](CC(=O)O)C(=O)N[C@@H](Cc1c[nH]c2ccccc12)C(=O)N[C@@H](CCCNC(=N)N)C(=O)N[C@@H](CO)C(=O)N[C@@H](Cc1ccc(O)cc1)C(=O)N[C@@H](Cc1ccc(O)cc1)C(=O)N[C@@H](CO)C(=O)O`, the outcome in the data set on Hippocampal neuron [7], in the data set with Hippocampal neuron [8], in the data set on Hippocampal neuron [16] and in the data set on Primary cortical neuron was Active. Moreover, the permeability result in [9] is reported as “Permeable”. Also, the Activity entry with Hippocampal neuron [19] was “Dose-dependent-effect”; in the data set on HEK-293T [11], “Non-toxic”; in the data set with HEK-293T [18], “Non-toxic”. For the same compound, in data set [20], the viability at 24 h, 100 µM was around 50%. Also, the remaining at 0.5 h, 200 µM in data set [15] was above 60%.
